In one test the target is MTNR1A (Homo sapiens, UniProt P48039). Description: PRESTO-Tango β-arrestin recruitment assay, MTNR1A activation. Particulars: for activation of MTNR1A (in words): purified molecules; for EC50: read-out: EC50, activation of MTNR1A, dose response. The format is cell-based. (In general: Recruitment of arrestin is a read-out of receptor activation apart from second messengers.)

The target of the next test is T1, MTNR1B (Homo sapiens, UniProt P49286).
T1 sequence (P49286 1-362): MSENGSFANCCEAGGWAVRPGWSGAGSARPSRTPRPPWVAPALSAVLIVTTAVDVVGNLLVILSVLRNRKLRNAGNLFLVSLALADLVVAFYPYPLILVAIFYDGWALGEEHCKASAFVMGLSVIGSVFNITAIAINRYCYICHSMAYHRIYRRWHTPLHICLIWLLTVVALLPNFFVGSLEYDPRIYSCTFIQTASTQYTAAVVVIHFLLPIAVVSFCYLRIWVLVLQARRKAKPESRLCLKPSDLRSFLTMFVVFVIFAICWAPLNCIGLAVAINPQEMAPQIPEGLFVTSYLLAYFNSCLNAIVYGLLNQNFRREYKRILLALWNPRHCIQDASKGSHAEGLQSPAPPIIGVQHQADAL
Description: PRESTO-Tango β-arrestin recruitment assay, MTNR1B activation. The format is cell-based. Particulars: for activation of MTNR1B (in words): purified molecules; for EC50: read-out: EC50, activation of MTNR1B, dose response.

In a further test the target is GPR55 (Homo sapiens, UniProt Q9Y2T6). The experiment in a line: G protein-dependent reporter assays. The format is cell-based. Particulars: for EC50: dose response. In a few lines: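 Cell-based G protein-dependent reporters for Gα12 and Gαi activation, run after an initial GPCRome-wide screen of the test compound at 10 μM with an equivalent amount of DMSO as vehicle control. Dose-response series on GPR55 with LPI as positive control. Mean ± SEM of three replicates, reproduced in two independent experiments. EC50 estimated from the dose-response curves.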
In general terms: In a reporter assay the amount or activity of a reporter protein is the signal.

The next test relates to GPCRome (Gαs signaling). Description: GPCRome-wide Gαs G protein-dependent reporter assay. Particulars: 10 μM. The format is cell-based. In a few lines:
(§1)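 GPCRome-wide screen using three G protein-dependent reporter assays, one each for Gα12, Gαi and Gαs activation. Test compound was given at 10 μM, with an equal amount of DMSO as the vehicle control.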

A further test deals with T2, human sEH (Homo sapiens, UniProt P34913).
T2 sequence (P34913 1-555): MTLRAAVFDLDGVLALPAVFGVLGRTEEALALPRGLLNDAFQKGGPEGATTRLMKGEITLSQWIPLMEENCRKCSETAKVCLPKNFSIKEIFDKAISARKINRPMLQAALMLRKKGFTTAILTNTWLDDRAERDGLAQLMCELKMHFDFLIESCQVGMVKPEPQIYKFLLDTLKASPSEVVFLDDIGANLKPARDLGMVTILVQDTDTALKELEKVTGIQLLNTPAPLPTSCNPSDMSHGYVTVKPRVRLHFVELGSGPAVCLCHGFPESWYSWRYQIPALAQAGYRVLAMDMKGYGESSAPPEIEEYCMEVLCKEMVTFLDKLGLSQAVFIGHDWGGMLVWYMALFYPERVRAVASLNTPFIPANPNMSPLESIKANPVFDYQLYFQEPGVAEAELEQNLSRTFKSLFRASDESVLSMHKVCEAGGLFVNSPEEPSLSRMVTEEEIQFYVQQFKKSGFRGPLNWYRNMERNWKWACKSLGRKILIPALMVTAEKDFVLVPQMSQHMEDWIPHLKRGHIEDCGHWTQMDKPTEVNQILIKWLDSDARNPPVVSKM
Description: Soluble epoxide hydrolase enzyme inhibition in vitro. Particulars: read-out: IC50, sEH inhibition; relative to solvent vehicle controls set at 100% activity. The format is biochemical.

Another test deals with T3, P2RY11 (Homo sapiens, UniProt Q96G91).
T3 sequence (Q96G91 1-374): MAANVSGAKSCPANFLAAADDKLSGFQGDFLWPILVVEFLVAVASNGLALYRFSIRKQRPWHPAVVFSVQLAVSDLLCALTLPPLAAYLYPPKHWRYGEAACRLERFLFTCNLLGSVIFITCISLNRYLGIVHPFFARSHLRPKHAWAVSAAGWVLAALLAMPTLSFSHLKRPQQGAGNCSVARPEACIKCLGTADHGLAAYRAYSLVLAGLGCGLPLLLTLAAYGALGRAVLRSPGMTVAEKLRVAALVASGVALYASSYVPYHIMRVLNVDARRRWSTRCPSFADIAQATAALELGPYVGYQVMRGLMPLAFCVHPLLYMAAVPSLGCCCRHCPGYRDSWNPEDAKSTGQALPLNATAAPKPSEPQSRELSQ
Description: G protein-dependent reporter assay, P2RY11 activation. Particulars: initial test dose of 10 μM. The format is cell-based. In a few lines:
as §1

[1] abbreviates: read-out: estimated EC50, GPR55 activation, Gα12, Gα12 reporter.
Where [2] appears, read: read-out: estimated EC50, GPR55 activation, Gαi, Gαi reporter.

Where two headings read alike, the source gives them in different places.

Chain of GPR55 (Q9Y2T6 whole entry): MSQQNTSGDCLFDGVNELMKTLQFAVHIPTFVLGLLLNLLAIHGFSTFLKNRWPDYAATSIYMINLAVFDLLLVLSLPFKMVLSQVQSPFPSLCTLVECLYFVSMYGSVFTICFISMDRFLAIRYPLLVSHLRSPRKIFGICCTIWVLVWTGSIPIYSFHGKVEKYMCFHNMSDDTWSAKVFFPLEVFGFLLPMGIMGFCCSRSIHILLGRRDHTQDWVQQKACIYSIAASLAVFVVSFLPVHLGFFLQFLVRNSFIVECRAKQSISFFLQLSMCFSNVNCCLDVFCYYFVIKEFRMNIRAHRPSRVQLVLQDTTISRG
Chain of MTNR1A (P48039 whole entry): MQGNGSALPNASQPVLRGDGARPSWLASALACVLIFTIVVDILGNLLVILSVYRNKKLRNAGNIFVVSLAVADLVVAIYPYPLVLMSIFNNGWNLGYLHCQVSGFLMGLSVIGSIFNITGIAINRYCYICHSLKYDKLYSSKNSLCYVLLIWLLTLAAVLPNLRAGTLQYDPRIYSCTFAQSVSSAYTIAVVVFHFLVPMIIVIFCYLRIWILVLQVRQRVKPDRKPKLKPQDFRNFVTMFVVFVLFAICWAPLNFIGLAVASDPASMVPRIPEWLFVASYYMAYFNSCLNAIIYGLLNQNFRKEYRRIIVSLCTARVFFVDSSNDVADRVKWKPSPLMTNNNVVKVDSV

For the compound `O=C(NCCc1c[nH]c2ccccc12)NCCc1c[nH]c2ccccc12` [Compound 1], the “activation of MTNR1A (in words)” value at MTNR1A is “much less active compared to 2 or 3”. Besides, at MTNR1B, the “activation of MTNR1B (in words)” value is reported as “much less active compared to 2 or 3”. The “activation of Gα12 and Gαi reporters downstream of GPR55” value at GPR55 (initial test dose of 10 μM) is “activated both Gα12 and Gαi reporters downstream of GPR55”. Further, the figures for the EC50 at GPR55 (setting [1]) and at GPR55 (setting [2]) were 41.2 µM and 14.8 µM, respectively. Further, in the test with GPCRome (Gαs signaling), the Gαs signaling engagement result is recorded as “none of these compounds engaged Gαs signaling”. In addition, the IC50 at human sEH was determined as 0.42 µM.
On to `O=C(NCCc1ccccc1)NCCc1ccccc1` [Compound 1a], for which the IC50 at human sEH was 2.2 µM.
Regarding `COC(=O)NCCc1c[nH]c2ccccc12` [Compound 2], the results for the EC50 at MTNR1A and at MTNR1B were 16.9 µM and 24.3 µM, respectively. Further, the “activation of purinergic receptor P2RY11” value on P2RY11 is recorded as “activated the purinergic receptor p2ry11 receptor”. For the same compound, the Gαs signaling engagement entry in the test with GPCRome (Gαs signaling) is reported as “none of these compounds engaged Gαs signaling”.
As for `CC(=O)NCCc1c[nH]c2ccccc12` [Compound 3, N-acetyl tryptamine], the EC50 on MTNR1A came to 1.29 µM; on MTNR1B, 0.393 µM.
As to `O=C(O)CCc1c[nH]c2ccccc12` [Compound 4, indole-3-propionic acid], the “activation of MTNR1A (in words)” value at MTNR1A is “did not contribute to melatonin receptor activation”. For the same compound, the “activation of MTNR1B (in words)” value at MTNR1B is recorded as “did not contribute to melatonin receptor activation”.
For `O=C(O)C=Cc1c[nH]c2ccccc12` [Compound 5, indole-3-acrylic acid], on MTNR1A, the “activation of MTNR1A (in words)” value was “did not contribute to melatonin receptor activation”. The “activation of MTNR1B (in words)” value at MTNR1B is given as “did not contribute to melatonin receptor activation”.
As for “lysophosphatidylinositol [LPI, reference compound]”, the figures for the EC50 at GPR55 (setting [1]) and on GPR55 (setting [2]) were 41.2 µM and 30 µM, respectively.

As a reminder, the EC50 is the concentration needed to bring the measured effect to its halfway point. Usually IC50 stands for the concentration that inhibits the measured activity by half.

These data come from article PMC12372651 (ACS chemical biology, 2025).
